Experimental data as given in ChEMBL document CHEMBL1914427, “Design, synthesis and biological evaluation of benzo[1.3.2]dithiazolium ylide 1,1-dioxide derivatives as potential dual cyclooxygenase-2/5-lipoxygenase inhibitors” (Bioorg Med Chem, 2011).
Active and inactive are the calls of the source. No cut-off for these calls is given here.

What was measured:
[1] = target: T1, Polyunsaturated fatty acid 5-lipoxygenase (Homo sapiens) (UniProt P09917); experiment: Inhibition of […] human 5-LOX in human PBML assessed as inhibition of A23187-induced LTB4 production at 10 uM preincubated for 15 mins measured after 15 mins by enzyme immunoassay
T1 sequence (whole entry): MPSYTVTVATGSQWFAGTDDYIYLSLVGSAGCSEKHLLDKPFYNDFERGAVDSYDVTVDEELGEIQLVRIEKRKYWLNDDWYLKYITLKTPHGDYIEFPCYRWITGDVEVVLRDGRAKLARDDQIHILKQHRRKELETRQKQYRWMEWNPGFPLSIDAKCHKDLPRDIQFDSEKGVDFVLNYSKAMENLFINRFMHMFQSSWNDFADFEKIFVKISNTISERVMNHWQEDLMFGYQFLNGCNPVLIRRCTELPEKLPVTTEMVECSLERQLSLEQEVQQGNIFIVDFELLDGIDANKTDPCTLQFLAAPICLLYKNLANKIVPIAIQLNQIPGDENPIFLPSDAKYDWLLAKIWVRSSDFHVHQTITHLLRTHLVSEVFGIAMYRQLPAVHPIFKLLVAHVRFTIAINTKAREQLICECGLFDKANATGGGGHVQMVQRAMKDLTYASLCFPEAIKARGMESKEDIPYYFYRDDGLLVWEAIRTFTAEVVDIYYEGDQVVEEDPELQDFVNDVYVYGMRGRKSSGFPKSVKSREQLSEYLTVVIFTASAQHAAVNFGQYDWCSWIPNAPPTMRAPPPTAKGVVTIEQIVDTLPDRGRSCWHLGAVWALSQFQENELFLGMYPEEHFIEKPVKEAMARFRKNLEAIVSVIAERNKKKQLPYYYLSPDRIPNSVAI
Method in brief: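 Human PBML (5 × 10⁶ cells/mL) in HBSS pH 7.4 preincubated with compound 15 min at 37 °C. Calcium ionophore A23187 (30) then added, 15 min at 37 °C, and reaction stopped with 1 N HCl.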

[2] = target: T2, Prostaglandin G/H synthase 2 (Homo sapiens) (UniProt P35354); experiment: Inhibition of human recombinant COX2 expressed in Sf21 cells assessed as conversion of arachidonic acid to PGE2 at 10 uM preincubated for 15 mins measured after 5 mins by enzyme immunoassay
T2 sequence (whole entry): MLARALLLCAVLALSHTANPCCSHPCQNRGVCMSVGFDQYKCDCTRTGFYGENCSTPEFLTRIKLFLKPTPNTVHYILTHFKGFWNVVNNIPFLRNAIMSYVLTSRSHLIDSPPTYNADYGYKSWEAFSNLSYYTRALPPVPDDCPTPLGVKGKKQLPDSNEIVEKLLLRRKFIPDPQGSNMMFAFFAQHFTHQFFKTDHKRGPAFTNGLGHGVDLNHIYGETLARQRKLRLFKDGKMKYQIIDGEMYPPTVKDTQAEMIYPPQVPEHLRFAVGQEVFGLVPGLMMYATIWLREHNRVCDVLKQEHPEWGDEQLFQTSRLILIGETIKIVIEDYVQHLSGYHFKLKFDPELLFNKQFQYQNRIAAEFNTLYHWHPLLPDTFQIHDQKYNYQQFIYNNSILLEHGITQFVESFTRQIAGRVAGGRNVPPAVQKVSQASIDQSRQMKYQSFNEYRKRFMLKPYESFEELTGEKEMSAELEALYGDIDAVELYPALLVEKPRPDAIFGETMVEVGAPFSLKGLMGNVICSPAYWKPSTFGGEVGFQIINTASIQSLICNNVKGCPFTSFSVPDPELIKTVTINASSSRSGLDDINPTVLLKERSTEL
Method in brief: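 Human recombinant COX-2 (Sf21-expressed, 0.11 U) preincubated with compound 15 min at 37 °C in Tris–HCl pH 7.7 containing 1 mM glutathione, phenol and hematin. Reaction started with 0.3 arachidonic acid. Run by a contract lab.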

[3] = target: T3, Polyunsaturated fatty acid 5-lipoxygenase (Homo sapiens, UniProt P09917); experiment: Inhibition of […] human PBML assessed as inhibition of A23187-induced LTB4 production preincubated for 15 mins measured after 15 mins by enzyme immunoassay
T3 sequence (P09917 whole entry): T1 sequence (whole entry)

[4] = target: T4, Prostaglandin G/H synthase 2 (Homo sapiens, UniProt P35354); experiment: Inhibition of human recombinant COX2 expressed in Sf21 cells assessed as conversion of arachidonic acid to PGE2 preincubated for 15 mins measured after 5 mins by enzyme immunoassay
T4 sequence (P35354 whole entry): T2 sequence (whole entry)

[5] = test system: Rattus norvegicus; experiment: Antiinflammatory activity in Wistar rat assessed as inhibition of carrageenan-induced paw edema at 100 mg/kg, ip administered 30 mins before carrageenan challenge measured after 3 hrs relative to vehicle treated control; format: functional; conditions: route intraperitoneal
Method in brief: (§1)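 Male Wistar rats, held at 20–24 °C and 50–80% humidity on 12 h light/dark for at least three days, with chow and water unless fasted. Test article given IP at 10, 30 or 100 mg/kg in 1% Tween 80/0.9% NaCl, dosing volume 5 mL/kg, 30 min before intraplantar carrageenan (0.1 mL of 1% suspension) into the right hind paw. Edema read by plethysmometer at 3 h; inhibition taken relative to vehicle group.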

[6] = test system: Rattus norvegicus; experiment: Antiinflammatory activity in Wistar rat assessed as inhibition of carrageenan-induced paw edema at 10 mg/kg, ip administered 30 mins before carrageenan challenge measured after 3 hrs relative to vehicle treated control; format: functional; conditions: route intraperitoneal; method in brief: as §1
[7] = test system: Rattus norvegicus; experiment: Antiinflammatory activity in ip dosed Wistar rat assessed as inhibition of carrageenan-induced paw edema administered 30 mins before carrageenan challenge measured after 3 hrs; format: functional, organism-based; method in brief: as §1
[8] = test system: Rattus norvegicus; experiment: Antiinflammatory activity in Wistar rat assessed as inhibition of carrageenan-induced paw edema at 30 mg/kg, ip administered 30 mins before carrageenan challenge measured after 3 hrs relative to vehicle treated control; format: functional; conditions: route intraperitoneal; method in brief: as §1
[9] = test system: Rattus norvegicus; experiment: Antiinflammatory activity in Wistar rat assessed as inhibition of carrageenan-induced paw edema at 150 mg/kg, po administered 1 hr before carrageenan challenge measured after 3 hrs relative to vehicle treated control; format: functional
Method in brief: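 Male Wistar rats given aspirin orally at 150 mg/kg, 1 h before intraplantar carrageenan (0.1 mL of 1% suspension) into the right hind paw. Hind paw edema read by plethysmometer 3 h after carrageenan; reduction taken relative to vehicle group.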

| SMILES | inhibition [1] | inhibition [2] | IC50 [3] | other results |
| --- | --- | --- | --- | --- |
| O=S1(=O)N=C(c2ccc(Br)cc2)c2ccccc21 | 11% | 0% |  |  |
| Cc1ccc(C2=NS(=O)(=O)c3ccccc32)cc1 | 9% | 16% |  |  |
| NS(=O)(=O)c1ccc2c(c1)S(c1ccc(F)cc1F)=NS2(=O)=O (stereo not drawn) | inactive | inactive |  |  |
| COc1ccc(S2=NS(=O)(=O)c3cc([N+](=O)[O-])ccc32)cc1OC (stereo not drawn) |  | 15% | 0.68 µM |  |
| CC(C)c1ccc(S2=NS(=O)(=O)c3cc([N+](=O)[O-])ccc32)cc1 (stereo not drawn) |  |  | 0.36 µM | IC50 [4]: 0.73 µM |
| CC(C)(C)c1ccc(S2=NS(=O)(=O)c3cc([N+](=O)[O-])ccc32)cc1 (stereo not drawn) |  |  | 0.3 µM | inhibition in vivo at 100 mg/kg [5]: 65%; inhibition in vivo at 10 mg/kg [6]: 14%; inhibition [7]: Dose-dependent effect; IC50 [4]: 0.27 µM; inhibition in vivo at 30 mg/kg [8]: 27% |
| NS(=O)(=O)c1ccc2c(c1)S(c1cccc(Br)c1)=NS2(=O)=O (stereo not drawn) | 28% | 7% |  |  |
| CC(C)c1ccc(S2=NS(=O)(=O)c3ccc(S(N)(=O)=O)cc32)cc1 (stereo not drawn) | 19% | 10% |  |  |
| NS(=O)(=O)c1ccc2c(c1)S(c1ccc(Cl)cc1Cl)=NS2(=O)=O (stereo not drawn) | inactive | 9% |  |  |
| COc1ccc(S2=NS(=O)(=O)c3cc([N+](=O)[O-])ccc32)cc1 (stereo not drawn) |  |  | 0.35 µM | IC50 [4]: 0.88 µM |
| CC(C)(C)c1ccc(S2=NS(=O)(=O)c3ccc(S(N)(=O)=O)cc32)cc1 (stereo not drawn) | 25% | inactive |  |  |
| CC(C)(C)c1ccc(S2=NS(=O)(=O)c3cc(S(N)(=O)=O)ccc32)cc1 (stereo not drawn) | 23% | 21% |  |  |
| NS(=O)(=O)c1ccc2c(c1)S(c1ccc(C(F)(F)F)cc1)=NS2(=O)=O (stereo not drawn) | 37% | inactive |  |  |
| NS(=O)(=O)c1ccc2c(c1)S(c1ccc(F)cc1)=NS2(=O)=O (stereo not drawn) | 9% | 2% |  |  |
| CCc1ccc(S2=NS(=O)(=O)c3ccc(S(N)(=O)=O)cc32)cc1 (stereo not drawn) | 7% | inactive |  |  |
| O=S1(=O)N=S(c2ccccc2)c2ccccc21 (stereo not drawn) | 14% | 0% |  |  |
| Cc1ccc(S2=NS(=O)(=O)c3ccc(S(N)(=O)=O)cc32)c(C)c1 (stereo not drawn) | inactive | inactive |  |  |
| O=C(O)c1ccc2c(c1)S(=O)(=O)N=S2c1ccc(Br)cc1 (stereo not drawn) | 2% | 7% |  |  |
| CCc1ccc(S2=NS(=O)(=O)c3cc(S(C)(=O)=O)ccc32)cc1 (stereo not drawn) | 35% | 43% |  |  |
| NC(=O)c1ccc2c(c1)S(=O)(=O)N=S2c1ccc(Br)cc1 (stereo not drawn) | 15% | 0% |  |  |
| Cc1ccc(S2=NS(=O)(=O)c3ccc(S(N)(=O)=O)cc32)cc1 (stereo not drawn) | 9% | 2% |  |  |
| Cc1ccc2c(c1)S(=O)(=O)N=S2c1ccc(Br)cc1 (stereo not drawn) |  | 14% | 6.05 µM |  |

| SMILES | inhibition [1] | inhibition [2] | IC50 [3] | other results |
| --- | --- | --- | --- | --- |
| CCc1ccc(C2=NS(=O)(=O)c3cc(S(N)(=O)=O)ccc32)cc1 | 8% | 0% |  |  |
| NS(=O)(=O)c1ccc2c(c1)S(=O)(=O)N=S2c1ccc(Br)cc1 (stereo not drawn) |  | 0% | 91.1 µM |  |
| COC1(c2cc(F)cc(OCCS3=NS(=O)(=O)c4cc([N+](=O)[O-])ccc43)c2)CCOCC1 (stereo not drawn) | 25% | 25% |  |  |
| CCc1ccc(S2=NS(=O)(=O)c3cc([N+](=O)[O-])ccc32)cc1 (stereo not drawn) |  |  | 0.18 µM | IC50 [4]: 1.7 µM |
| NS(=O)(=O)c1ccc2c(c1)S(c1ccc(Cl)cc1)=NS2(=O)=O (stereo not drawn) | 19% | inactive |  |  |
| CS(=O)(=O)c1ccc2c(c1)S(=O)(=O)N=S2c1ccc(Br)cc1 (stereo not drawn) |  |  | 13.5 µM | IC50 [4]: 1.8 µM |
| NS(=O)(=O)c1ccc2c(c1)S(c1ccc(Br)cc1)=NS2(=O)=O (stereo not drawn) | 14% |  |  |  |
| CC(=O)Oc1ccccc1C(=O)O [ASPIRIN] |  |  |  | inhibition in vivo at 150 mg/kg [9]: 38% |
| NS(=O)(=O)c1cc2c(cc1Cl)S(c1ccc(Br)cc1)=NS2(=O)=O (stereo not drawn) |  |  | 25.8 µM | IC50 [4]: 2.3 µM |
| NS(=O)(=O)c1ccc2c(c1)S(=O)(=O)N=S2c1ccc(-c2ccccc2)cc1 (stereo not drawn) |  | 31% | 3.45 µM |  |
| CC(C)c1ccc(S2=NS(=O)(=O)c3cc(S(N)(=O)=O)ccc32)cc1 (stereo not drawn) | 42% | 44% |  |  |
| O=[N+]([O-])c1ccc2c(c1)S(=O)(=O)N=S2c1ccc(-c2ccccc2)cc1 (stereo not drawn) |  |  | 0.15 µM | IC50 [4]: 0.5 µM |
| NS(=O)(=O)c1ccc2c(c1)S(c1ccc(Cl)c(Cl)c1)=NS2(=O)=O (stereo not drawn) | inactive | 14% |  |  |
| COC(=O)c1ccc2c(c1)S(=O)(=O)N=S2c1ccc(Br)cc1 (stereo not drawn) |  | 33% | 4.1 µM |  |
| COc1ccc(S2=NS(=O)(=O)c3ccc(S(N)(=O)=O)cc32)cc1 (stereo not drawn) | 21% | inactive |  |  |
| O=S1(=O)N=S(c2ccc(Br)cc2)c2ccccc21 (stereo not drawn) | 33% | 2% |  |  |
| O=[N+]([O-])c1ccc2c(c1)S(=O)(=O)N=S2c1ccncc1 (stereo not drawn) | 17% | 15% |  |  |
| O=[N+]([O-])c1ccc2c(c1)S(=O)(=O)N=S2c1ccc(C(F)(F)F)cc1 (stereo not drawn) |  |  | 3.09 µM | IC50 [4]: 2.99 µM |
| Cc1ccc(S2=NS(=O)(=O)c3ccc(S(N)(=O)=O)cc32)cc1C (stereo not drawn) | inactive | 15% |  |  |
| COc1cc(OC)cc(OCCS2=NS(=O)(=O)c3cc([N+](=O)[O-])ccc32)c1 (stereo not drawn) |  | 35% | 3.7 µM |  |
| COc1ccc(S2=NS(=O)(=O)c3ccc(S(N)(=O)=O)cc32)cc1OC (stereo not drawn) | inactive | 6% |  |  |
